Source: PubChem
HIF activator: HIF pathway transcriptional activation; AID 1910; U2OS HRE-luciferase reporter, luminescence; normalized: DMSO 0%, desferrioxamine 100%; 300,000 compounds, 0.32% hits; activation, % at 7.5 µM (by protocol);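 active = mean activation of at least 10% of the iron chelator positive control signal, with at least half of replicates also reaching 10%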
T cruzi inh: blocks replication of Trypanosoma cruzi. T. cruzi beta-gal in NIH3T3, luminescence, 90 h. inhibition, % (concentration not given with the values). 300,000 compounds, 1.4% hits;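 active = mean inhibition across valid replicates above about 55%, limit read from the data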;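 note: signal also drops with host cell toxicity which is not excluded here; 0% = plate median of DMSO wells and 100% = zero luminescence signal; higher percent means less beta-gal luminescence so fewer parasites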
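Read-out: Parasite load inhibition, % | Test system: Mouse NIH/3T3 fibroblasts infected with β-gal-expressing T. cruzi Tulahuen C4 | Amount: 5,000 cells/well | Medium: DMEM, 2% fetal bovine serum | Signal: GalScreen β-gal luminescence, detergent lysis, 60 min | Timing: 3 h attach, ≥90 h co-culture | Also added: Tulahuen C4 trypomastigotes, 5000/well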
ARNT-TACC3 inh: disrupts binding between human ARNT and TACC3. inhibition, % at 9.99 µM. 390,000 compounds, 0.66% hits. AlphaScreen His-ARNT PAS-B/GST-TACC3 binding, luminescence; TACC3 fragment carries E629A point mutation. AID 623870;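 active = mean inhibition of replicates at least 50% and at least half of replicates each reaching 50%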;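 note: 0% = complete ARNT plus TACC3 wells and 100% = ARNT alone without TACC3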
AI-2 QS mod: Vibrio harveyi AI-2 quorum sensing modulation; AID 2094; Vibrio harveyi JMH597 AI-2 luminescence/OD600 ratio, 9 h; hits give low values; strain lacks LuxN and CqsS sensors; 0 = neutral-control median; activity change, % at 7.5 µM; 300,000 compounds, 0.4% hits; in the data active = activity change below about -75%, passing the limit was not always enough;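 note: luminescence divided by OD600 gain over 9 h not by final OD600 alone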
* marks the source's active call; other numbers are inactive results; ? = inconclusive; . = no result given. In the library only some 2% were active in any assay of this set; here they are far more common.

SMILES	HIF activator	T cruzi inh	ARNT-TACC3 inh	AI-2 QS mod
CCCn1c2ccccc2c2cnn(CC(=O)NC3CCCC(C)C3C)c(=O)c21 (centres undefined)	13*	1	6	29
CCS(=O)(=O)N[C@H]1C=C[C@@H](CC(=O)N2CCCCC2)O[C@@H]1CO	.	.	0	.
CO[C@@H]1CN(C)C(=O)c2cc(NS(=O)(=O)c3ccc(-c4ccccc4)cc3)ccc2OC[C@@H](C)NC[C@@H]1C	.	.	6	.
CC(C)(C)OC(=O)NCCCC[C@H](NC(=O)c1nc[nH]c1C(=O)NC(c1ccccc1)c1ccccc1)C(=O)OC(C)(C)C	-1	56*	0	17
Fc1ccc(C2NC(=S)NC3=C2N2CCC3CC2)cc1 (centres undefined)	0	-15	0	10
C[C@@H]1CN([C@H](C)CO)C(=O)c2cc(/C=C/c3ccccc3)cnc2O[C@H]1CN(C)Cc1cncnc1	.	.	-7	.
C[C@H](CO)N1C[C@H](C)[C@@H](CN(C)C(=O)CCC(F)(F)F)OCCCC[C@H](C)Oc2ccc(NS(C)(=O)=O)cc2C1=O	.	.	-15	.
CCC(=O)N(C)C[C@H]1Oc2cc(-c3cncnc3)ccc2S(=O)(=O)N([C@H](C)CO)C[C@@H]1C	.	.	2	.
COc1ccccc1C(C)Nc1ccc(S(=O)(=O)N2CCN(C)CC2)cc1[N+](=O)[O-] (centres undefined)	.	.	65*	.
CCN1CCN(c2ccc(S(=O)(=O)N3CCOCC3)cc2NC(=O)COc2ccc(F)cc2Cl)CC1	-23	57*	-3	35
CC(=O)Nc1ccc(C(=O)Nc2ccc(S(=O)(=O)Nc3nccc(C)n3)cc2)cc1	-2	-9	-14	22
CC(C)NC(=O)N1C[C@H]2[C@@H](c3ccccc31)[C@H](CO)N2C(=O)c1ccc(F)cc1	.	.	-6	.
O=C(Cc1ccc(Br)cc1)Nc1ccc(S(=O)(=O)Nc2ncccn2)cc1	-3	-3	-3	?
Cc1c(Cl)cccc1NC(=S)N/N=C/c1ccccc1Cl	41*	-32	.	-5
COCCn1nnnc1C(C(C)C)N(Cc1ccccc1)Cc1cc2cc(OC)ccc2[nH]c1=O (centres undefined)	.	.	2	.
COc1ccc2cc(C(C)C(=O)N3CCC(C(N)=O)CC3)ccc2c1 (centres undefined)	28*	1	-3	-9
Cc1ccc2nc(-c3ccncc3)cc(C(=O)NCCc3ccc(F)cc3)c2c1	0	56*	-6	-15
Cc1ccc(S(=O)(=O)Nc2nncs2)cc1	0	-13	-12	23
CCOc1cc(N(CC)CC)ccc1/C=C(/C#N)c1nc2ccccc2[nH]1	3	?	1	15
CCC(=O)NC(=S)NNC(=O)c1ccc(OC)cc1	1	-13	68*	-9
CS(=O)(=O)c1nc(-c2cccs2)cc(C(F)(F)F)n1	-6	77*	.	-89*
NC(=O)N/N=C\c1cc(Br)ccc1O	0	-3	11	3
NC(=O)c1c(NC(=O)CCCn2cnc([N+](=O)[O-])n2)sc2c1CCCC2	0	60*	7	16
Cc1ccc(SCCOCCN2CCc3ccccc3C2)cc1	0	61*	7	9
CN(C)CCCN(C(=O)c1ccc(S(=O)(=O)N2CCc3ccccc32)cc1)c1nc2c(Cl)cccc2s1	0	55*	.	20
SMILES	HIF activator	T cruzi inh	ARNT-TACC3 inh	AI-2 QS mod
O=C(Nc1ccc(Cl)cc1)N1C[C@H]2[C@@H](c3ccccc31)[C@@H](CO)N2CC1CCCCC1	.	.	-3	.
N=c1n(CCN2CCCCC2)c2ccccc2n1CC(O)c1cccc(Br)c1 (centres undefined)	0	35	3	15
CCCCCCCCn1c2c(c(=N)c3ccccc31)CCC2	-1	60*	5	15
COC(=O)c1cccc(Nc2cc(C)nc(-c3ccccc3O)n2)c1	.	58*	-4	18
COc1cccc(-c2nc(N3CC(C)CC(C)C3)c3ccccc3n2)c1O (centres undefined)	0	55*	4	14
COc1ccc2cc1Oc1ccc(cc1)C[C@H]1c3c(cc(OC)c4c3Oc3c(ccc5c3[C@H](C2)N(C)CC5)O4)CCN1C	.	.	20	.
O=C(NN(c1ccccc1)c1ccccc1)c1ccc([N+](=O)[O-])o1	2	64*	-4	24
C=CCOc1c(Cl)cc(CNc2ccc(N(C)C)cc2)cc1OC	4	34	25	.
COc1ccccc1CNc1ccc(N2CCCCC2)cc1	-1	65*	22	3
Cc1cc2oc(=O)cc(CN3CCN(C/C=C/c4ccccc4)CC3)c2cc1O	0	55*	14	24
CCNC(=O)[C@@H]1[C@@H](CO)[C@@H]2Cn3c(ccc(/C=C/c4ccccc4)c3=O)[C@H]1N2C(=O)c1ccncc1	.	.	-12	.
COC(=O)c1sc2ccccc2c1NC(=O)c1ccc(S(=O)(=O)N2CC(C)CC(C)C2)cc1 (centres undefined)	0	-5	-30	16
CCc1c(C)c(C#N)c2nc3ccccc3n2c1NCCN(C)C	0	68*	5	5
COC(=O)[C@H](CCSC)NC(=O)c1cccnc1SC	633*	12	0	1
C[C@@H]1CN([C@@H](C)CO)C(=O)c2cc(NS(C)(=O)=O)ccc2O[C@@H](C)CCCCO[C@H]1CN(C)S(=O)(=O)c1ccc(F)cc1	.	.	-3	.
O=C(Nc1ccc([N+](=O)[O-])cn1)c1cc(-c2cccc(Cl)c2)nc2ccccc12	0	56*	-4	17
O=C(C[C@H]1CC[C@H](NC(=O)Cc2cccnc2)[C@H](CO)O1)Nc1ccc(-c2ccccc2)cc1	.	.	-6	.
CN1[C@H](C(=O)N2CCCCC2)[C@@H](CO)[C@@H]2Cn3c(ccc(/C=C/c4ccccc4)c3=O)[C@@H]21	.	.	-3	.
COc1ccc(C(c2nnnn2Cc2ccccc2)N2CCN(c3ccccc3)CC2)cc1 (centres undefined)	-1	13	-1	-2
C/C(=C\C(=O)OCCCCCCCCC(=O)O)C[C@@H]1OC[C@H](C[C@@H]2O[C@H]2[C@@H](C)[C@H](C)O)[C@@H](O)[C@H]1O	4	-3	-1	-173*
Nc1nc2c(ncn2-c2ccccc2)c(=O)[nH]1	.	.	46*	.
COCCn1c(-c2ccccc2)nc2ccccc21	1	5	-13	25
CC(=O)NCc1ccc(C(=O)CCl)s1	5	56*	1	32
O=C(NCC[C@@H]1CC[C@@H](NC(=O)c2cnccn2)[C@@H](CO)O1)Nc1ccc(F)cc1	.	.	-3	.
O=S(=O)(c1ccccc1)N1CCN(c2ncnc3scc(-c4ccccc4)c23)CC1	0	24	-3	.
CCN1CCN(c2ccc(S(=O)(=O)N3CCOCC3)cc2NC(=O)CCC(C)C)CC1	0	56*	-5	19
O=C(CSc1cccc2cccnc12)OCC(=O)c1ccccc1	0	0	53*	7
